In ChEMBL document CHEMBL1137919, “Dipeptidyl aspartyl fluoromethylketones as potent caspase inhibitors: SAR of the N-protecting group” (Bioorg Med Chem Lett, 2004):

Tests used:
[1] = Inhibition concentration required against caspase-1
[2] = Percent survival of the mice after 24 hr treatment was determined after induction of apoptosis by anti-Fas antibody; Dose is 0 mg/kg; format: functional, Mus musculus
In short: (§1)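 Mouse anti-Fas lethality model: mice given 8 µg anti-Fas monoclonal antibody (clone JO-2) IV, then 5 min later an IV dose of inhibitor (0.25–10 mg/kg) or vehicle. The aqueous vehicle contained 50 mM Tris–HCl. Six mice per group. Survivors were counted at 1, 3, 6 and 24 h and at 5 days, expressed as % of the animals in the group.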

[3] = Percent survival of the mice after 24 hr treatment was determined after induction of apoptosis by anti-Fas antibody; Dose is 0.5 mg/kg; format: functional; conditions: Mus musculus; in short: as §1
[4] = Percent survival of the mice after 6 hr treatment was determined after induction of apoptosis by anti-Fas antibody; Dose is 1 mg/kg; format: functional; conditions: Mus musculus; in short: as §1
[5] = Percent survival of the mice after 1 hr treatment was determined after induction of apoptosis by anti-Fas antibody; Dose is 0 mg/kg; format: functional, Mus musculus; in short: as §1
[6] = Inhibition concentration required against factor Xa
[7] = Percent survival of the mice after 5 days treatment was determined after induction of apoptosis by anti-Fas antibody; Dose is 0.5 mg/kg; format: functional; conditions: Mus musculus, 120 h; in short: as §1
[8] = Percent survival of the mice after 3h treatment was determined after induction of apoptosis by anti-Fas antibody; Dose is 0 mg/kg; format: functional, Mus musculus; in short: as §1
Caspase-7 = biological target: T1, Caspase-7 (Homo sapiens, UniProt P55210); assay: Inhibition concentration required against caspase-7
T1 sequence (P55210 whole entry): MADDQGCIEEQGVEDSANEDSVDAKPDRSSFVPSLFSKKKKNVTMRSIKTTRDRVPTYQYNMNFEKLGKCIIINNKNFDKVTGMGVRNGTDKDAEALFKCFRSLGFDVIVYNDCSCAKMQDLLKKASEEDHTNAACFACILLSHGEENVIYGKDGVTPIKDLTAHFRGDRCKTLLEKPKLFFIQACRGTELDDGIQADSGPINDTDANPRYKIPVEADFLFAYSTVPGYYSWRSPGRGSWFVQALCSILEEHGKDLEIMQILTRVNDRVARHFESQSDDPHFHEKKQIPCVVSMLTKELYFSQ

[9] = Percent survival of the mice after 6 hr treatment was determined after induction of apoptosis by anti-Fas antibody; Dose is 10 mg/kg; format: functional; conditions: Mus musculus; in short: as §1
[10] = Percent survival of the mice after 3h treatment was determined after induction of apoptosis by anti-Fas antibody; Dose is 10 mg/kg; format: functional; conditions: Mus musculus; in short: as §1
Caspase-9 = biological target: T2, Caspase-9 (Homo sapiens, UniProt P55211); assay: Inhibition concentration required against caspase-9
T2 sequence (P55211 whole entry): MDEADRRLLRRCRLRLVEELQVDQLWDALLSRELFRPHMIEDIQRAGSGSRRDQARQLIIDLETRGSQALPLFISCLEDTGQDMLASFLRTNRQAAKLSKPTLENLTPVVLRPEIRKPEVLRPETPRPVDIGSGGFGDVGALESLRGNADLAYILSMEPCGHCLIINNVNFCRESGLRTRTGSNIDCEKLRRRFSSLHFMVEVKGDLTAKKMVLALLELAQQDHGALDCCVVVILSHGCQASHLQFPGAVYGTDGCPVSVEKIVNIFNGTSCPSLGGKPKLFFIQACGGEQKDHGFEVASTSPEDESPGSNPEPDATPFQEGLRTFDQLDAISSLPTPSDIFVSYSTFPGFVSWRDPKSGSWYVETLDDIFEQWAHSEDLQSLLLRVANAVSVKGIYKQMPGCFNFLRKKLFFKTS

[11] = Percent survival of the mice after 5 days treatment was determined after induction of apoptosis by anti-Fas antibody; Dose is 1 mg/kg; format: functional; conditions: Mus musculus, 120 h; in short: as §1
[12] = Percent survival of the mice after 6 hr treatment was determined after induction of apoptosis by anti-Fas antibody; Dose is 0.5 mg/kg; format: functional; conditions: Mus musculus; in short: as §1
[13] = Percent survival of the mice after 6 hr treatment was determined after induction of apoptosis by anti-Fas antibody; Dose is 0 mg/kg; format: functional, Mus musculus; in short: as §1
[14] = Percent survival of the mice after 5 days treatment was determined after induction of apoptosis by anti-Fas antibody; Dose is 10 mg/kg; format: functional; conditions: Mus musculus, 120 h; in short: as §1
[15] = Percent survival of the mice after 6 hr treatment was determined after induction of apoptosis by anti-Fas antibody; Dose is 0.25 mg/kg; format: functional; conditions: Mus musculus; in short: as §1
[16] = Percent survival of the mice after 3h treatment was determined after induction of apoptosis by anti-Fas antibody; Dose is 1 mg/kg; format: functional; conditions: Mus musculus; in short: as §1
[17] = Percent survival of the mice after 1 hr treatment was determined after induction of apoptosis by anti-Fas antibody; Dose is 1 mg/kg; format: functional; conditions: Mus musculus; in short: as §1
[18] = Percent survival of the mice after 24 hr treatment was determined after induction of apoptosis by anti-Fas antibody; Dose is 1 mg/kg; format: functional; conditions: Mus musculus; in short: as §1
[19] = Inhibition concentration required against cathepsin B; design: species or system Homo sapiens
[20] = Percent survival of the mice after 24 hr treatment was determined after induction of apoptosis by anti-Fas antibody; Dose is 0.25 mg/kg; format: functional; conditions: Mus musculus; in short: as §1
[21] = Percent survival of the mice after 3h treatment was determined after induction of apoptosis by anti-Fas antibody; Dose is 0.5 mg/kg; format: functional; conditions: Mus musculus; in short: as §1
[22] = Percent survival of the mice after 5 days treatment was determined after induction of apoptosis by anti-Fas antibody; Dose is 0.25 mg/kg; format: functional; conditions: Mus musculus, 120 h; in short: as §1
[23] = Percent survival of the mice after 5 days treatment was determined after induction of apoptosis by anti-Fas antibody; Dose is 0 mg/kg; format: functional, Mus musculus; in short: as §1
Caspase-8 = Caspase-8 (Homo sapiens, UniProt Q14790); assay: Inhibition concentration required against caspase-8
Sequence of Caspase-8 (Q14790 217-374 limits assumed): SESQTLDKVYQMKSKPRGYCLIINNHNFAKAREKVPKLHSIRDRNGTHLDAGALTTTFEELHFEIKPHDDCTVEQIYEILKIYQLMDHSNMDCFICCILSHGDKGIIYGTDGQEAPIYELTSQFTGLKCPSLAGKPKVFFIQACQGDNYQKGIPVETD
Sequence of Caspase-8 (Q14790 385-479 limits assumed): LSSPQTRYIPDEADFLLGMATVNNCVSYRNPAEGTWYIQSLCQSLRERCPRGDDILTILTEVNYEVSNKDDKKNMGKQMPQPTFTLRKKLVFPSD

[24] = biological target: T3, Calpain-1 catalytic subunit (Homo sapiens, UniProt P07384); assay: Inhibition concentration required against calpain-1
T3 sequence (P07384 whole entry): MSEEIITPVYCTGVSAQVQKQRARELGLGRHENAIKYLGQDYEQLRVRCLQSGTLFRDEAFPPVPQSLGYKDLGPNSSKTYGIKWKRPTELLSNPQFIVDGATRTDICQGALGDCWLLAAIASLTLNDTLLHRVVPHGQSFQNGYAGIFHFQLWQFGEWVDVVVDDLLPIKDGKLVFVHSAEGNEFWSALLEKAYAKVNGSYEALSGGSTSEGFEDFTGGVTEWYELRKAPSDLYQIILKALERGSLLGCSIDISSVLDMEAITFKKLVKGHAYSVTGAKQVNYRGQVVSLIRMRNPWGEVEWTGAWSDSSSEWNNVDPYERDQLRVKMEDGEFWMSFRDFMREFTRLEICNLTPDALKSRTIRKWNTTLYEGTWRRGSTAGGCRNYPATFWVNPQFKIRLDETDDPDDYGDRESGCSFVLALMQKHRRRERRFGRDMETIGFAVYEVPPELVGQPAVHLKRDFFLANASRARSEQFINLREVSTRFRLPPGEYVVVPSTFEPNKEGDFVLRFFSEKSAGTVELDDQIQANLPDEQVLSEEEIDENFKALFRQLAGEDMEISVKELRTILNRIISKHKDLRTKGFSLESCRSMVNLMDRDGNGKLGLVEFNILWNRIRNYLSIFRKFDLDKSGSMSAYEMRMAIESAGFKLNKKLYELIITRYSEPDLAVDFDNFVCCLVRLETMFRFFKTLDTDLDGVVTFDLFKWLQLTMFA

[25] = Percent survival of the mice after 1 hr treatment was determined after induction of apoptosis by anti-Fas antibody; Dose is 10 mg/kg; format: functional; conditions: Mus musculus; in short: as §1
Caspase-3 = biological target: T4, Caspase-3 (Homo sapiens, UniProt P42574); assay: Inhibitory activity against human recombinant caspase-3
T4 sequence (P42574 whole entry): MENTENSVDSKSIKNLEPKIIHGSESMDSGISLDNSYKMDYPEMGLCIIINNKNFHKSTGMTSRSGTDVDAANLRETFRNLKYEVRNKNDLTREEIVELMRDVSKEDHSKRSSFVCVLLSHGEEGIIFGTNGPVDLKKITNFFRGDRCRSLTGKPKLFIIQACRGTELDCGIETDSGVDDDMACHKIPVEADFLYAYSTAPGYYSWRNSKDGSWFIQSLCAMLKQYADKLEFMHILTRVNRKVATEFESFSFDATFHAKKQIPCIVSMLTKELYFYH

[26] = Percent survival of the mice after 1 hr treatment was determined after induction of apoptosis by anti-Fas antibody; Dose is 0.5 mg/kg; format: functional; conditions: Mus musculus; in short: as §1
[27] = Percent survival of the mice after 3h treatment was determined after induction of apoptosis by anti-Fas antibody; Dose is 0.25 mg/kg; format: functional; conditions: Mus musculus; in short: as §1
HeLa = assay: Protecting effect against apoptosis induced by TNF-alpha in HeLa cells was determined; format: functional, Homo sapiens
In short: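 HeLa cells exposed to TNF-a to induce apoptosis, with test inhibitor present. Viability read out as calcein AM uptake. The value reported is the inhibitor concentration giving 50% cell protection.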

[28] = Percent survival of the mice after 1 hr treatment was determined after induction of apoptosis by anti-Fas antibody; Dose is 0.25 mg/kg; format: functional; conditions: Mus musculus; in short: as §1
[29] = Percent survival of the mice after 24 hr treatment was determined after induction of apoptosis by anti-Fas antibody; Dose is 10 mg/kg; format: functional; conditions: Mus musculus; in short: as §1

CC(C)[C@H](NC(=O)OCc1ccc(Cl)cc1Cl)C(=O)NC(CC(=O)O)C(=O)CF (stereo not given in full)
IC50 [1]: 26 nM
Survival [2]: 0%
survival at 0.5 mg/kg [3]: 50%
survival at 1 mg/kg [4]: 100%
Survival [5]: 0%
IC50 [6]: > 100000 nM
survival at 0.5 mg/kg [7]: 50%
Survival [8]: 0%
IC50 (Caspase-7): 10 nM
survival at 10 mg/kg [9]: 100%
survival at 10 mg/kg [10]: 100%
IC50 (Caspase-9): 9 nM
survival at 1 mg/kg [11]: 100%
survival at 0.5 mg/kg [12]: 83%
Survival [13]: 0%
survival at 10 mg/kg [14]: 100%
survival at 0.25 mg/kg [15]: 83%
survival at 1 mg/kg [16]: 100%
survival at 1 mg/kg [17]: 100%
survival at 1 mg/kg [18]: 100%
IC50 [19]: ~10000 nM
survival at 0.25 mg/kg [20]: 33%
survival at 0.5 mg/kg [21]: 100%
survival at 0.25 mg/kg [22]: 16%
Survival [23]: 0%
IC50 (Caspase-8): 6 nM
IC50 [24]: ~5000 nM
survival at 10 mg/kg [25]: 100%
IC50 (Caspase-3): 25 nM
survival at 0.5 mg/kg [26]: 100%
survival at 0.25 mg/kg [27]: 100%
Protection (HeLa): 100 nM
survival at 0.25 mg/kg [28]: 100%
survival at 10 mg/kg [29]: 100%

CC(C)[C@H](NC(=O)OCc1cc(Cl)ccc1Cl)C(=O)NC(CC(=O)O)C(=O)CF (stereo not given in full)
Protection (HeLa): 100 nM

CC(C)[C@H](NC(=O)OCc1ccc(Cl)c(Cl)c1)C(=O)NC(CC(=O)O)C(=O)CF (stereo not given in full)
Protection (HeLa): 150 nM

COC(=O)N[C@H](C(=O)NC(CC(=O)O)C(=O)CF)C(C)C (stereo not given in full)
Protection (HeLa): 500 nM

CC(C)[C@H](NC(=O)OCc1ccccc1)C(=O)NC(CC(=O)O)C(=O)CF (stereo not given in full)
Protection (HeLa): 250 nM

CC(C)[C@H](NC(=O)OCC1CCCC1)C(=O)NC(CC(=O)O)C(=O)CF (stereo not given in full)
Protection (HeLa): 300 nM

CC(C)[C@H](NC(=O)OCc1ccc(F)cc1)C(=O)NC(CC(=O)O)C(=O)CF (stereo not given in full)
Protection (HeLa): 150 nM
